High-throughput results as filed in PubChem.
The sample as a whole holds a higher share of hits than the screen did.
VLA-4 inh – inhibition in a human VLA-4 binding assay. P13612. VLA-4 expressing cells, ligand binding flow cytometry. inhibition, % (about 7 µM as worked out from the volumes in the protocol). actives 0.2% (n = 330,000). AID 2557; in the data active means inhibition above about 50%
Beta2AR agonist – human beta-2 adrenergic receptor agonism by FAP. P07550. Am2.2-beta2AR cells, FAP receptor internalization, flow cytometry. response, % (test concentration not listed). actives 0.43% (n = 340,000). AID 504454;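 active means response above a set limit, near 3 SD of response in nonfluorescent compounds, cut at about 42% in these data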
Target sequence (P07550 whole entry, looked up): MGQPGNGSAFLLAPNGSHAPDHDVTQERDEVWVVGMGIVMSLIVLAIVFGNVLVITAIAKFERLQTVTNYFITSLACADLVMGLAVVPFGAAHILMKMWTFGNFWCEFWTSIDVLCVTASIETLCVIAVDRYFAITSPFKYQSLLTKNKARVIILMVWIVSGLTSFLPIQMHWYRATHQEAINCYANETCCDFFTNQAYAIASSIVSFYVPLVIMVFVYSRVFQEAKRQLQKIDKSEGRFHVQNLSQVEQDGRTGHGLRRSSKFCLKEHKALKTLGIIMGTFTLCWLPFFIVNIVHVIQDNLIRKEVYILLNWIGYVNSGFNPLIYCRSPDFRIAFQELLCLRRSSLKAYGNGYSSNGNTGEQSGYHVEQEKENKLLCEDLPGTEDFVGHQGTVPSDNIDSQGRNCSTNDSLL
CHOP inh – CHOP inhibition in unfolded protein response; AID 2732; actives 3.8% (n = 220,000); inhibition, % at 10 µM; CHO-K1 CHOP-promoter luciferase, tunicamycin-induced, 15-18 h;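 active means compounds that reduced the stress-induced luciferase reporter signal by more than about 70% of percent inhibition, limit read from the data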;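 further: 0% = tunicamycin plus vehicle and 100% = wells without tunicamycin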
CHOP UPR activ – activators of apoptotic arm of unfolded protein response (CHOP) | CHO-CHOP luciferase reporter, UPR activation, luminescence; percent of tunicamycin response over DMSO baseline | activation, % at 10 µM | actives 0.34% (n = 330,000);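 active means at 10 µM dose, activation of 40% or more, normalized to positive control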;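 further: 100% = tunicamycin at 10 µg/mL and 0% = DMSO alone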
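Evaluation: % reporter activation, DMSO baseline versus tunicamycin full activation; System: CHO-CHOP luciferase reporter cell line; Input: 500 cells/well; Incubation: 6 h compound treatment, 37 °C; Measured by: Steady-Glo luciferase luminescence; Dosing: one dose, 10 µM in 0.5% DMSO; Buffer or medium: F12 medium, 10% FBS; Benchmarks: positive tunicamycin 10 µg/mL, negative DMSO alone.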
XBP1 UPR activ – activators of adaptive arm of unfolded protein response (XBP1); CHO-XBP1 luciferase reporter, IRE1-XBP1 UPR activation, luminescence; percent of tunicamycin response, DMSO as zero; activation, % at 20 µM; actives 0.33% (n = 330,000);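 active means versus positive control, 20 µM dose yields 30% or more activation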;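 further: 100% = tunicamycin at 10 µg/mL and 0% = DMSO only wells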
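Material: CHO cell line with stable XBP1 luciferase reporter; schedule: 16-18 h cell attachment at 37 °C, then 6 h compound exposure; signal: glow luminescence from Steady-Glo reagent; medium: serum-containing F12 medium, 10% FBS; benchmarks: tunicamycin 10 µg/mL and vehicle-only wells; read-out: percent activation relative to tunicamycin reference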
Active calls of the source: *; nt = not tested or not shown.

SMILES	VLA-4 inh	Beta2AR agonist	CHOP inh	CHOP UPR activ	XBP1 UPR activ
CC(=O)Oc1cccc(/C=C2\C=C(c3ccc(C)cc3)OC2=O)c1	17	4	9	0	2
CCN(CC(=O)Nc1ccc(NC(C)=O)cc1)C(=O)Cc1ccc(Cl)c(Cl)c1	nt	-20	nt	1	1
S=c1nc(-c2ccco2)[nH][nH]1	-4	-7	74*	-2	0
CCOc1ccc(-c2nnc(N3CCCCC3)c3ccccc23)cc1	38	-10	79*	1	1
Cc1ccccc1N(CC(=O)N/N=C/c1ccc(F)cc1)C(=O)c1ccccc1	3	-9	89*	3	-1
O=C(COC(=O)c1ccccc1O)NC(=O)NCc1ccccc1	nt	13	nt	0	-1
O=C(c1cc(-c2ccccn2)nc2c(Cl)cccc12)N1CCN(S(=O)(=O)c2ccccc2)CC1	-8	3	-40	2	3
C#CCOCCOCCOCCNc1nc(N2CCOCC2)nc(N2CCN(C(=O)CCCCCCCCCCNC(=O)[C@@H]([C@H](C)CC)n3cc(CCCCCN)nn3)CC2)n1	1	12	nt	0	0
Cc1snc2sc(C(=O)c3ccc(Br)cc3)c(N)c12	12	-12	92*	4	24
CS(=O)(=O)c1ncc(Cl)c(C(=O)Nc2ccc3ccccc3c2)n1	nt	48*	105*	nt	nt
Cc1cc(-c2csc(N)n2)c(C)n1CCc1ccccc1	-26	7	81*	-6	-2
Cc1cccc(C(=O)Nc2ccc(C(=O)N/N=C/c3cccnc3)cc2)c1	27	0	nt	2	6
Cc1cc(SCC(=O)OC/C(O)=C(\C#N)c2nc3ccccc3[nH]2)c(C)cc1Br	-14	7	71*	0	-1
CC(=O)c1ccc(N2C(=O)CC(N3CCN(S(=O)(=O)c4ccc(C)c(C)c4)CC3)C2=O)cc1 (centres undefined)	9	-1	nt	4	2
CCCCCCCCNc1ncnc2ccccc12	-1	-1	81*	8	-4
Nc1nc(/C=C/c2ccc(F)cc2)nc(-c2ccccc2O)n1	13	-5	80*	2	0
CCOC(=O)c1c(NC(=O)COC(=O)c2nccnc2N)sc2c1CCC2	16	11	nt	nt	nt
Cc1ccc(S(=O)(=O)N(C)c2ccc(OC(=O)c3cccs3)cc2)cc1	-6	14	nt	-3	-1
Cc1c(C)n(C(=O)CSc2nc3ccccc3[nH]2)c2ccccc12	9	3	80*	-3	-1
CN1CCN(c2nc3c(c(=O)[nH]c(=O)n3C)n2CCSc2nc3ccccc3s2)CC1	1	-13	0	0	1
NS(=O)(=O)c1ccc(NC(=S)N2CCN(c3ccc(Cl)c(Cl)c3)CC2)cc1	19	-1	87*	7	3
CC(NC(=O)COC(=O)c1cn(-c2ccccc2)nc1-c1cccs1)c1ccccc1 (centres undefined)	1	-24	90*	3	0
S=c1[nH]nc(-c2ccncc2)n1/N=C/c1cccc(Cl)c1	-4	13	0	-2	0
Cc1nc(N/C(N)=N/S(=O)(=O)c2ccccc2)nc2ccccc12	1	17	nt	0	3
Cc1ccc(Oc2ccc(-c3nc(N)nc(N)n3)cc2)cc1C	13	-4	89*	2	-1
SMILES	VLA-4 inh	Beta2AR agonist	CHOP inh	CHOP UPR activ	XBP1 UPR activ
CC1CCN(c2c(NCC3CCC(C(=O)NCCCc4ccccc4)CC3)c(=O)c2=O)CC1 (centres undefined)	1	nt	12	-1	-2
O=C1CC(O)(C(F)(F)F)Oc2c1ccc1ccccc21 (centres undefined)	-2	5	89*	0	2
CSCCC(NC=O)C(=O)NC(C)C(=O)O (centres undefined)	nt	-4	nt	nt	nt
O=[N+]([O-])c1cccc(SSc2cccc([N+](=O)[O-])c2)c1	nt	3	nt	nt	nt
Cc1ccc(S(=O)(=O)N(CC(=O)N2CCOCC2)c2ccc(C(C)C)cc2)cc1	1	-6	nt	0	-1
COc1ccc(N2CCN(C(=O)c3ccc4c(c3)[nH]c(=S)n3c5ccccc5nc43)CC2)cc1	-19	nt	73*	1	-2
